Test results: ChEMBL document CHEMBL5385869, “Novel 4-aminoquinolines: Synthesis, inhibition of the Mycobacterium tuberculosis enoyl-acyl carrier protein reductase, antitubercular activity, SAR, and preclinical evaluation” (Eur J Med Chem, 2023)
In brackets after ≈: the same amount, converted by molar mass. Activity calls are given as the source filed them. The calls are words filed in the database; no cut-off is given here.

How the values were obtained:
[1] = tested on: Mycobacterium tuberculosis; test: Antibacterial activity against pan-sensitive Mycobacterium tuberculosis H37Rv ATCC 27294 measured after 7 days by resazurin dye based assay; type: functional; conditions: H37Rv ATCC 27294, 168 h, time 7 day
Method in brief: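 Resazurin reduction microplate assay (REMA) in Middlebrook 7H9 broth with 10% ADC and 5% DMSO. Compounds come from 2 mg/mL DMSO stocks and are 2-fold serially diluted, top concentration 0.08–40 μg/mL depending on solubility. MIC is the lowest concentration preventing the blue-to-pink colour change. Three independent experiments; the reported value is the modal or the highest value.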

[2] = target: T1, Enoyl-[acyl-carrier-protein] reductase [NADH] (Mycobacterium tuberculosis, UniProt P9WGR1); test: Inhibition of Mycobacterium tuberculosis InhA-catalysed chemical reaction in presence of NADH measured for 1 min by UV/Visible spectrophotometry
T1 sequence (P9WGR1 whole entry): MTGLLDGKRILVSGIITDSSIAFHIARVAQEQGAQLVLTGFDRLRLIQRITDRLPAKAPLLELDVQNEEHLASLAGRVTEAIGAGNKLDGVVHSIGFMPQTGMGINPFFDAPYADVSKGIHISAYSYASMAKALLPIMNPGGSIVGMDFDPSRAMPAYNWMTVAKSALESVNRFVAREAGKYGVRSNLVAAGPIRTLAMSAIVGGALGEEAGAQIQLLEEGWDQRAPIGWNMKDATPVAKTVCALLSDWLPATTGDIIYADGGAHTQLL
Method in brief: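 Recombinant MtInhA reaction at 25 °C in 100 mM Pipes pH 7.0, started by adding 2.2 μM enzyme and followed for 1 min. Substrate is DD-CoA, made from 2-trans-dodecenoic acid and CoA.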

[3] = tested on: Mycobacterium tuberculosis; test: Antibacterial activity against Mycobacterium tuberculosis H37Rv ATCC 27294 infected in CF-1 mouse assessed as reversal of bacterial growth in spleen at 300 uM/kg, po administered daily for 14 days starting from 7 days post infection; type: functional, organism-based; conditions: time 14.0 day
Method in brief: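 Mice treated by gavage from 7 days post-infection for 14 days, daily, at 300 or 450 μM/kg. Lungs and spleen homogenized in saline and plated for CFU. Comparisons are against vehicle and early-control groups.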

[4] = Selectivity index, ratio of CC50 for human HepG2 cells by MTT assay to MIC for pan-sensitive Mycobacterium tuberculosis H37Rv ATCC 27294; type: toxicity; conditions: read-out: Selectivity Index
[5] = target: T1, Enoyl-[acyl-carrier-protein] reductase [NADH]; test: Binding affinity to Mycobacterium tuberculosis InhA assessed as dissociation constant at 250 uM at 25 degreeC in presence of NADH by fluorescence spectroscopy
Method in brief: (§1)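 Titration of pre-formed MtInhA:NADH complex (2 mL of 3 μM enzyme with 20 μM NADH), adding microliter aliquots of 250 μM ligand stock with dilution kept ≤1%. Intrinsic fluorescence read at 295 nm excitation, 310–500 nm emission. Temperatures 15, 20, 25 and 30 °C. KD is fitted to a hyperbolic isotherm. ΔH°, ΔS° and ΔG° come from van't Hoff analysis of KD across temperatures.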

[6] = target: T2, Enoyl-[acyl-carrier-protein] reductase [NADH] (Mycobacterium tuberculosis) (UniProt P9WGR1); test: Time dependent inhibition of Mycobacterium tuberculosis InhA
T2 sequence (whole entry): T1 sequence (P9WGR1 whole entry)

[7] = Selectivity index, ratio of CC50 for human HepG2 cells by neutral red uptake assay to MIC for pan-sensitive Mycobacterium tuberculosis H37Rv ATCC 27294; type: toxicity; conditions: read-out: Selectivity Index
[8] = target: T1, Enoyl-[acyl-carrier-protein] reductase [NADH]; test: Noncompetitive inhibition of Mycobacterium tuberculosis InhA using DD-CoA as substrate assessed as inhibition constant for enzyme-substrate-inhibitor ternary complex in presence of varying concentrations of NADH by double reciprocal plot analysis
[9] = Cytotoxicity against human HepG2 cells assessed as reduction in cell viability incubated for 72 hrs by MTT assay; type: toxicity, cell-based
Method in brief: (§2)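 Cells grown in DMEM with 10% FBS. HepG2 seeded at 4 × 10³ and Vero at 2 × 10³ cells/well, 24 h before dosing. Compounds at 1, 5 and 20 μM in 1% DMSO for 72 h at 37 °C, 5% CO2. MTT readout: 5 mg/mL reagent for 4 h, absorbance at 595 nm. Neutral red readout: 25 μg/mL dye for 3 h, then acid-ethanol desorb. Viability is expressed relative to 1% DMSO controls.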

[10] = Selectivity index, ratio of CC50 for African green monkey Vero cells by neutral red uptake assay to MIC for pan-sensitive Mycobacterium tuberculosis H37Rv ATCC 27294; type: toxicity, cell-based; conditions: read-out: Selectivity Index
[11] = Selectivity index, ratio of CC50 for African green monkey Vero cells by MTT assay to MIC for pan-sensitive Mycobacterium tuberculosis H37Rv ATCC 27294; type: toxicity, cell-based; conditions: read-out: Selectivity Index
[12] = Cytotoxicity against African green monkey Vero cells assessed as reduction in cell viability incubated for 72 hrs by neutral red uptake assay; type: toxicity, cell-based; conditions: chlorocebus sabaeus; method in brief: as §2
[13] = target: T2, Enoyl-[acyl-carrier-protein] reductase [NADH] (Mycobacterium tuberculosis); test: Binding affinity to Mycobacterium tuberculosis InhA assessed as change in enthalpy at 250 uM in presence of NADH by fluorescence spectroscopy
[14] = Cytotoxicity against human HepG2 cells assessed as reduction in cell viability incubated for 72 hrs by neutral red uptake assay; type: toxicity, cell-based; method in brief: as §2
[15] = target: T1, Enoyl-[acyl-carrier-protein] reductase [NADH]; test: Competitive inhibition of Mycobacterium tuberculosis InhA using varying concentrations of DD-CoA as substrate assessed as inhibition constant for enzyme-inhibitor binary complex in presence of NADH by Lineweaver-Burk plot analysis
Method in brief: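 Steady-state kinetics with recombinant MtInhA in 100 mM Pipes pH 7.0 at 25 °C. NADH fixed at 60 μM, DD-CoA varied 15–135 μM, inhibitor at fixed-varied levels of 0.2–4 μM. Kis is fitted to the competitive inhibition equation.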

[16] = Cytotoxicity against African green monkey Vero cells assessed as reduction in cell viability incubated for 72 hrs by MTT assay; type: toxicity, cell-based; conditions: chlorocebus sabaeus; method in brief: as §2
[17] = target: T2, Enoyl-[acyl-carrier-protein] reductase [NADH] (Mycobacterium tuberculosis); test: Binding affinity to Mycobacterium tuberculosis InhA assessed as change in entropy at 250 uM in presence of NADH by fluorescence spectroscopy
[18] = target: T2, Enoyl-[acyl-carrier-protein] reductase [NADH] (Mycobacterium tuberculosis); test: Binding affinity to Mycobacterium tuberculosis InhA assessed as gibbs free energy change at 250 uM in presence of NADH by fluorescence spectroscopy; method in brief: as §1
[19] = target: T1, Enoyl-[acyl-carrier-protein] reductase [NADH]; test: Noncompetitive inhibition of Mycobacterium tuberculosis InhA using DD-CoA as substrate assessed as inhibition constant for enzyme-inhibitor binary complex in presence of varying concentrations of NADH by double reciprocal plot analysis

Compound	MIC [1] [µM]	IC50 [2] [µM]	also measured
Cc1cc(Nc2ccc(N3CCCCC3)cc2)c2cc([N+](=O)[O-])ccc2n1	6.9 (≈ 2.5 µg/mL)	18.6	
CCOC(=O)c1ccc2nc(C)cc(Nc3ccc(CC)cc3)c2c1	29.9 (≈ 10 µg/mL)	41.3	
COc1ccc2nc(C)cc(Nc3ccc(N4CCCCC4)cc3)c2c1	3.6 (≈ 1.25 µg/mL)	4.7	
CC[C@@H](CO)NCCN[C@@H](CC)CO			Activity [3]: inactive
CCOC(=O)c1ccc2nc(C)cc(Nc3ccc(CN4CCCCC4)cc3)c2c1	49.6 (≈ 20 µg/mL)	> 50	
CCOC(=O)c1ccc2nc(C)cc(Nc3ccc(C(=O)N4CCCC4)cc3)c2c1	> 49.6	44.5	
Cc1cc(Nc2ccc(N3CCCCC3)cc2)c2cc(C(C)C)ccc2n1	6.9 (≈ 2.48 µg/mL)	8.2	
CCCCc1ccc(Nc2cc(C)nc3ccc(C(=O)OCC)cc23)cc1	6.9 (≈ 2.5 µg/mL)	11.2	
Cc1cc(Nc2ccc(N3CCC(C)CC3)cc2)c2cc(Br)ccc2n1	0.7 (≈ 0.287 µg/mL)	1.4	selectivity ratio [4]: 7.6; Kd [5]: 1.25 µM; TDI [6]: inactive; selectivity ratio [7]: 17.4; Ki [8]: 0.69 µM; CC50 at 72 h [9]: 5.3 µM; selectivity ratio [10]: 8.9; selectivity ratio [11]: 13.8; CC50 at 72 h [12]: 6.2 µM; deltaH [13]: -5.6 kcal/mol; CC50 at 72 h [14]: 12.2 µM; Ki [15]: 0.79 µM; CC50 at 72 h [16]: 9.7 µM; deltaS [17]: 8.3 cal/mol/K; deltaG [18]: -8 kcal/mol; Ki [19]: 0.72 µM
CO[C@H]1/C=C/O[C@@]2(C)Oc3c(C)c(O)c4c(O)c(c(/C=N/N5CCN(C)CC5)c(O)c4c3C2=O)NC(=O)/C(C)=C\C=C\[C@H](C)[C@H](O)[C@@H](C)[C@@H](O)[C@@H](C)[C@H](OC(C)=O)[C@@H]1C [RIFAMPIN]	0.05 (≈ 0.0411 µg/mL)		
CCOC(=O)c1ccc2nc(C)cc(Nc3ccc(N4CCCC4)cc3)c2c1	13.3 (≈ 4.99 µg/mL)	21.7	
CCOC(=O)c1ccc2nc(C)cc(Nc3ccc(N4CCN(Cc5ccccc5)CC4)cc3)c2c1	10.4 (≈ 5 µg/mL)	26.2	
CCOC(=O)c1ccc2nc(C)cc(Nc3ccc(N4CCOCC4)cc3)c2c1	51.1 (≈ 20 µg/mL)	19.5	
Cc1cc(Nc2ccc(N3CCCCC3)cc2)c2cc(F)ccc2n1	14.9 (≈ 5 µg/mL)	38.3	
Cc1cc(Nc2ccc(N3CCC(c4ccccc4)CC3)cc2)c2cc(Br)ccc2n1	1.33 (≈ 0.628 µg/mL)	> 50	
CCOC(=O)c1ccc2nc(C)cc(Nc3ccc(N4CCSCC4)cc3)c2c1	> 12.3	> 50	
CCOC(=O)c1ccc2nc(C)cc(Nc3ccc(-n4cccn4)cc3)c2c1	> 6.7	8	
CCc1cc(Nc2ccc(N3CCCCC3)cc2)c2cc(Br)ccc2n1	0.75 (≈ 0.308 µg/mL)	1.54	
CCc1cc(Nc2ccc(N3CCCCC3)cc2)c2cc(Cl)ccc2n1	1.7 (≈ 0.622 µg/mL)	2.9	
CCOC(=O)c1ccc2nc(C)cc(Nc3ccc(-n4cnc5ccccc54)cc3)c2c1	> 47.3	42.1	
CCCc1ccc(Nc2cc(C)nc3ccc(C(=O)OCC)cc23)cc1	14.3 (≈ 4.98 µg/mL)	19.6	
Cc1cc(Nc2ccc(N3CCCC3CO)cc2)c2cc(Br)ccc2n1 (stereo not given)	12.1 (≈ 4.99 µg/mL)	> 50	
CCOc1ccc2nc(C)cc(Nc3ccc(N4CCCCC4)cc3)c2c1	6.9 (≈ 2.49 µg/mL)	9.5	
Cc1cc(Nc2ccc(-n3cccn3)cc2)c2cc(Br)ccc2n1	3.3 (≈ 1.25 µg/mL)	4.85	
Cc1cc(Nc2ccc(N3CCCCC3)cc2)c2cc(C#N)ccc2n1	14.6 (≈ 5 µg/mL)	19.6	
Cc1cc(Nc2ccc(N3CCCCC3)cc2)c2cc(N(C)C)ccc2n1	6.9 (≈ 2.49 µg/mL)	20	
Cc1ccc2nc(C)cc(Nc3ccc(N4CCCCC4)cc3)c2c1	7.5 (≈ 2.49 µg/mL)	17.2	
CCOC(=O)c1ccc2nc(C)cc(Nc3ccc(N4CCC(C)CC4)cc3)c2c1	6.2 (≈ 2.5 µg/mL)	10.9	
